Read-outs that look alike come from different tables or passages of the source. Each block holds one compound with its values, some of them ahead of it.
How the values were obtained:
[1] = system: glycolytic pathway in HeLa cells; assay: Cellular glycolysis in treated HeLa cells; assay type: cell-based, Human
Method in brief: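 HeLa cells in RPMI-1640 (10% FBS, 37 °C, 5% CO2), with or without an added 5 mM serine for 5 h. In a second arm, cells were serine-deprived overnight and then given fresh medium with or without serine for 5 h. Read-outs: medium glucose and lactate, and HClO4-extracted intracellular glycolytic intermediates, from which Qs and ΔGs were calculated. A cell-free HeLa-lysate glycolysis system was also run with or without 5 mM serine.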

[2] = system: glycolytic pathway (HeLa cell lysate); assay: Cell-free glycolysis assay using HeLa cell lysate; assay type: biochemical, Human
PKM2 [3] = conditions: activator of PKM2; cited from earlier work
PKM2 [4] = conditions: read-out: dissociation constant with PKM2; cited from earlier work
cell lysate PK (A549) = cell lysate PK (A549) (Homo sapiens, UniProt P14618); assay: PK activity assay, A549 cell lysate; assay type: biochemical
cell lysate PK (HeLa) = cell lysate PK (HeLa) (Homo sapiens, UniProt P14618); assay: PK activity assay, HeLa cell lysate; assay type: biochemical
cell lysate PK (MGC80-3) = cell lysate PK (MGC80-3) (Homo sapiens, UniProt P14618); assay: PK activity assay, MGC80-3 cell lysate; assay type: biochemical; conditions: MGC80-3 lysate; with AIM
cell lysate PK (RKO) = cell lysate PK (RKO) (Homo sapiens, UniProt P14618); assay: PK activity assay, RKO cell lysate; assay type: biochemical
[5] = target: cell lysate PK (SK-HEP-1) (Homo sapiens, UniProt P14618); assay: PK activity assay, SK-HEP-1 cell lysate; assay type: biochemical; conditions: read-out: AC50FBP; SK-HEP-1 lysate; Control (without AIM)
cell lysate PK = assay type: biochemical, Human; conditions: regulators at cellular concentrations; Fig. 5A
Method in brief: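 Lysates of control and PKM2 knockdown or knockout cells were assayed for PK by the coupled LDH/NADH method at 340 nm, 37 °C, pH 7.4. PEP was set at each line's measured cellular concentration, for example 0.07 mM for control HeLa and 0.21 mM for siPKM2 HeLa. FBP, the amino-acid mix, or both were added at cellular concentrations. Activity without regulators was set to 100%. Three independent experiments in triplicate.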

Sequence of cell lysate PK (HeLa) (P14618 2-531): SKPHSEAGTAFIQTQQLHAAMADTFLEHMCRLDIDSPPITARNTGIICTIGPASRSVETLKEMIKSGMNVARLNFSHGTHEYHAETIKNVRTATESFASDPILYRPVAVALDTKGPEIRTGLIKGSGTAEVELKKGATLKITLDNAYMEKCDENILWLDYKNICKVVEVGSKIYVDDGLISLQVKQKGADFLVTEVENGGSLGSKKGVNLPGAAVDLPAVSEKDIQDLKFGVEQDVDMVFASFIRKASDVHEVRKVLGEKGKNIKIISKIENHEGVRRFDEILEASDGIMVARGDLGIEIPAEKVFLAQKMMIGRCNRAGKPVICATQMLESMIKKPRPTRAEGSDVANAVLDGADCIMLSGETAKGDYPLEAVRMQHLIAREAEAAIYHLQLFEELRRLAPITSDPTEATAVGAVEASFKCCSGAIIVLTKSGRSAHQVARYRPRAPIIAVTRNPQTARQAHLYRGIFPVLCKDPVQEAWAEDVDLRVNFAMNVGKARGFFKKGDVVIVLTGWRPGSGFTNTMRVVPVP
Sequence of cell lysate PK (A549) (P14618 2-531): as above
Sequence of cell lysate PK (RKO) (P14618 2-531): as above
Sequence of cell lysate PK (MGC80-3) (P14618 2-531): as above
Sequence of cell lysate PK (SK-HEP-1) (P14618 2-531): as above

SMILES: Cn1c2cc([S+](C)[O-])sc2c2cnn(Cc3cccc(N)c3)c(=O)c21 (stereo not drawn) [TEPP-46]
effect on glycolytic rate ([1]; 1 μM TEPP-46): no significant effect | parameters of glycolysis (glucose consumption, lactate generation, intermediates, Qs, ΔGs) ([2]; 1 μM TEPP-46): […] | AC90TEPP-46 (PKM2 [3]): […]

SMILES: NC(=O)C[C@H](N)C(=O)O [asparagine]
Kd (PKM2 [4]): 11 ± 2 µM

ACMaxFBP (minimum concentration for maximal activation) (cell lysate PK (A549); Control (without AIM)): 279.0 ± 143.1 nM | EC50 (cell lysate PK (A549); read-out: AC50FBP, with AIM): 0.682 ± 0.126 µM | ACMaxFBP (minimum concentration for maximal activation) (cell lysate PK (A549); with AIM): 1258.9 ± 245.4 nM | ACMaxFBP (minimum concentration for maximal activation) (cell lysate PK (HeLa); Control (without AIM)): 216.4 ± 52.8 nM | AC0: concentration of FBP that completely reverses the inhibition of PK by AIM (cell lysate PK (HeLa); with AIM): 585.2 ± 99.0 nM | ACMaxFBP (minimum concentration for maximal activation) (cell lysate PK (HeLa); with AIM): 2293.7 ± 503.7 nM | AC0: concentration of FBP that completely reverses the inhibition of PK by AIM (cell lysate PK (MGC80-3)): 349.6 ± 31.2 nM | EC50 (cell lysate PK (RKO); read-out: AC50FBP, Control (without AIM)): 0.0672 ± 0.0324 µM | EC50 (cell lysate PK (RKO); read-out: AC50FBP, with AIM): 1.07 ± 0.394 µM | EC50 [5]: 0.0289 ± 0.021 µM
SMILES: O=C(COP(=O)(O)O)[C@@H](O)[C@H](O)[C@H](O)COP(=O)(O)O [FBP]
reversal of the inhibition of PK by AIM (cell lysate PK): completely reversed the inhibition | Kd (PKM2 [4]): 0.174 µM

SMILES: N[C@@H](CC(=O)O)C(=O)O [aspartate]
Kd (PKM2 [4]): 35 ± 7 µM

SMILES: N[C@@H](CS)C(=O)O [cysteine]
Kd (PKM2 [4]): 5.5 µM

SMILES: N[C@@H](Cc1ccccc1)C(=O)O [Phenylalanine, phenylalanine]
Kd (PKM2 [4]): 507 µM

SMILES: CC(C)[C@H](N)C(=O)O [Valine, valine]
Kd (PKM2 [4]): 757 ± 120 µM

SMILES: N[C@@H](CO)C(=O)O [Serine, serine]
glucose consumption and lactate generation with or without serine treatment ([1]; 5 mM serine 5 h): comparable | effect on glycolysis (rate, intermediate concentrations, ΔGs) ([2]; 5 mM serine): did not observe serine exert any significant effect on glycolysis | reversal of the inhibition of PK by AIM (cell lysate PK): did not significantly reverse the inhibition | Kd (PKM2 [4]): 191 µM

Reference: paper PMC11402776 (The Journal of Biological Chemistry, 2024)
